ChEMBL document CHEMBL1132645, “Novel arylpyrazino[2,3-c][1,2,6]thiadiazine 2,2-dioxides as inhibitors of platelet aggregation. 1. Synthesis and pharmacological evaluation” (1999)

Experiments:
Assay type in all cases: functional
Oryctolagus cuniculus [1] = species on record: Oryctolagus cuniculus; test: Compound was screened for its platelet aggregation induced by adenosine diphosphate in vitro in rabbit; set-up: concentration or dose not given beside the values
Summary of the method: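 Rabbit citrated PRP (male New Zealand white, 2.5–3.5 kg, cardiac puncture), adjusted to 5 × 10⁵ platelets/μL with PPP. Compound in DMSO preincubated 10 min at 37 °C, then ADP 1–2 μM added. Born aggregometry read at 5 min. Single fixed concentration; result is percent inhibition of maximal amplitude against paired vehicle controls.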

Oryctolagus cuniculus [2] = species on record: Oryctolagus cuniculus; test: Compound was screened for its platelet aggregation induced by arachidonic acid in vitro in rabbit
Summary of the method: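 Rabbit citrated PRP, 5 × 10⁵ platelets/μL, compound preincubated in DMSO 10 min at 37 °C, then arachidonic acid 1 mM. Born aggregometry at 5 min, triplicate for each concentration. Value is EC100, the lowest concentration giving complete inhibition, read from concentration–response data.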

Rattus norvegicus [3] = test: In vivo inhibitory activity after 120 min of 25 mg/kg oral administration induced by I-BOP in rats; conditions: 2 h
Rattus norvegicus [4] = test: In vivo inhibitory activity after 120 min of 25 mg/kg oral administration induced by arachidonic acid in rats; conditions: 2 h
Rattus norvegicus [5] = test: In vivo inhibitory activity after 120 min of 25 mg/kg oral administration induced by collagen in rats; conditions: 2 h
Rattus norvegicus [6] = test: In vivo inhibitory activity after 120 min of 100 mg/kg oral administration induced by I-BOP in rats; conditions: 2 h
Summary of the method: (§1)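 Male Wistar rats, 200–250 g, fasted overnight, were dosed by oral gavage with compound suspended in 0.25% carboxymethylcellulose in 10% Tween 80 (10 mL/kg). Blood was drawn by cardiac puncture under ether at 30 or 120 min and anticoagulated with heparin 1 U/mL final. PRP was diluted to (4–5) × 10⁵ cells/μL. Agonists: AA 0.4 mM, collagen 1–2 μg/mL, I-BOP 225–250 nM. Percent inhibition read at 5 min; 3–5 determinations, mean ± SEM.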

Rattus norvegicus [7] = test: In vivo inhibitory activity after 120 min of 100 mg/kg oral administration induced by arachidonic acid in rats; conditions: 2 h; summary of the method: as §1
Rattus norvegicus [8] = test: In vivo inhibitory activity after 120 min of 100 mg/kg oral administration induced by collagen in rats; conditions: 2 h; summary of the method: as §1
Rattus norvegicus [9] = test: In vivo inhibitory activity after 30 min of 100 mg/kg oral administration induced by I-BOP in rats; conditions: 0.5 h; summary of the method: as §1
Rattus norvegicus [10] = test: In vivo inhibitory activity after 30 min of 100 mg/kg oral administration induced by arachidonic acid in rats; conditions: 0.5 h; summary of the method: as §1
Rattus norvegicus [11] = test: In vivo inhibitory activity after 30 min of 100 mg/kg oral administration induced by collagen in rats; conditions: 0.5 h; summary of the method: as §1
Homo sapiens = species on record: Homo sapiens; test: Compound was screened for its platelet aggregation induced by collagen in vitro in human platelets at conc 1 mM
Summary of the method: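 Human citrated PRP (blood from consenting volunteers, 3.8% trisodium citrate 9:1; PRP 250g 10 min, PPP 2000g 20 min, room temperature), adjusted to 3 × 10⁵ platelets/μL with PPP. Compounds in DMSO preincubated 10 min at 37 °C. Agonists: AA 1 mM, collagen 1–2 μg/mL, U46619 1.4 μM, I-BOP 225–250 nM. Born turbidimetric aggregometry read 5 min after agonist; inhibition of maximal amplitude versus paired vehicle; 3–4 determinations, mean ± SEM.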

| SMILES | Inhibitory response (Oryctolagus cuniculus [1]) | EC100 (Oryctolagus cuniculus [2]) | also measured |
| --- | --- | --- | --- |
| CCN1c2nc(-c3ccccc3)c(C)nc2C(N)=NS1(=O)=O | 59% | 0.001 mg/mL |  |
| CN1c2nc(-c3ccccn3)c(-c3ccccn3)nc2C(N)=NS1(=O)=O | 43% | 0.003 mg/mL |  |
| CN1c2nc(-c3ccco3)c(-c3ccco3)nc2C(N)=NS1(=O)=O | 63% | 0.001 mg/mL |  |
| CN1c2ncc(-c3ccccc3)nc2C(N)=NS1(=O)=O | 43% | 0.0003 mg/mL |  |
| CC(C)(C)OC(=O)CN1c2nc(-c3ccccc3)c(-c3ccccc3)nc2C(N)=NS1(=O)=O | 32% | 0.001 mg/mL |  |
| O=C(O)CCn1c2c(c3ccccc31)CC(NS(=O)(=O)c1ccc(F)cc1)CC2 (stereo not given) |  |  | inhibition in vivo at 25 mg/kg (Rattus norvegicus [3]): 72.5%; inhibition in vivo at 25 mg/kg (Rattus norvegicus [4]): 74.2%; inhibition in vivo at 25 mg/kg (Rattus norvegicus [5]): 95.3% |
| Clc1ccccc1CN1CCc2sccc2C1 [TICLOPIDINE] |  |  | inhibition in vivo at 100 mg/kg (Rattus norvegicus [6]): 57.1%; inhibition in vivo at 100 mg/kg (Rattus norvegicus [7]): 0.9%; inhibition in vivo at 100 mg/kg (Rattus norvegicus [8]): 98.7% |
| Nc1ncnc2c1ncn2[C@@H]1O[C@H](CO)[C@@H](O)[C@H]1O [ADENOSINE] | 64% |  |  |
| CCN1c2nc(C)c(-c3ccccc3)nc2C(N)=NS1(=O)=O | 47% | 0.001 mg/mL | inhibition in vivo at 100 mg/kg (Rattus norvegicus [6]): 50.3%; inhibition in vivo at 100 mg/kg (Rattus norvegicus [7]): 48.8%; inhibition in vivo at 100 mg/kg (Rattus norvegicus [8]): 47.2%; inhibition in vivo at 100 mg/kg (Rattus norvegicus [9]): 59.6%; inhibition in vivo at 100 mg/kg (Rattus norvegicus [10]): 20%; inhibition in vivo at 100 mg/kg (Rattus norvegicus [11]): 93.5% |
| CC(=O)Oc1ccccc1C(=O)O [ASPIRIN] |  | 0.0025 mg/mL | inhibition at 1000 µM (Homo sapiens): 94%; inhibition in vivo at 100 mg/kg (Rattus norvegicus [6]): 0.9%; inhibition in vivo at 100 mg/kg (Rattus norvegicus [7]): 93.8%; inhibition in vivo at 100 mg/kg (Rattus norvegicus [8]): 84.6% |
| NC1=NS(=O)(=O)N(Cc2ccccc2)c2nc(-c3ccccc3)c(-c3ccccc3)nc21 | 30% | 0.003 mg/mL |  |
| CCN1c2nc(-c3cccs3)c(-c3cccs3)nc2C(N)=NS1(=O)=O | 43% | 0.003 mg/mL |  |
| CCOC(=O)CN1c2nc(-c3ccccc3)c(Br)nc2C(N)=NS1(=O)=O | 36% | 0.01 mg/mL |  |
| NC(=O)CN1c2nc(-c3ccccc3)c(-c3ccccc3)nc2C(N)=NS1(=O)=O | 47% | 0.003 mg/mL |  |
| CCN1c2nc(-c3ccccc3)c(Cl)nc2C(N)=NS1(=O)=O | 23% | 0.01 mg/mL |  |
| CCOC(=O)CN1c2nc(-c3ccccc3)c(-c3ccccc3)nc2C(N)=NS1(=O)=O | 30% | 0.0001 mg/mL |  |
| CCN1c2nc(-c3ccccc3)c(-c3ccccc3)nc2C(N)=NS1(=O)=O | 46% | 0.0003 mg/mL | inhibition in vivo at 100 mg/kg (Rattus norvegicus [6]): 30%; inhibition in vivo at 100 mg/kg (Rattus norvegicus [7]): 1%; inhibition in vivo at 100 mg/kg (Rattus norvegicus [8]): 26.3%; inhibition in vivo at 100 mg/kg (Rattus norvegicus [9]): 100%; inhibition in vivo at 100 mg/kg (Rattus norvegicus [10]): 6.5%; inhibition in vivo at 100 mg/kg (Rattus norvegicus [11]): 82.6% |
